Experimental data reported in ChEMBL document CHEMBL1149169 (J Med Chem, 2004).

target: T1, Adenosine receptor A1 (Homo sapiens, UniProt P30542); assay: Binding affinity against adenosine A1 receptor in human cortical membranes using [3H]CHA as radioligand; format: cell membranes
T1 sequence (P30542 whole entry): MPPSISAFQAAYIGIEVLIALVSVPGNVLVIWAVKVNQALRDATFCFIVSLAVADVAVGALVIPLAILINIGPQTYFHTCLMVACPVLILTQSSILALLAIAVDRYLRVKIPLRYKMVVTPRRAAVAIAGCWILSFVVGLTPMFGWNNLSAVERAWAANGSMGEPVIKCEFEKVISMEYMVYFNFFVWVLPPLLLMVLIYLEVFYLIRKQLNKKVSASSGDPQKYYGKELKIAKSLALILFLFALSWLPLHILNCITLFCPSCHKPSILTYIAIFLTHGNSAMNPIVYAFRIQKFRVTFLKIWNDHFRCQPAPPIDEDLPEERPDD

Ki [µM] | Structure (SMILES)
1.5 | CCCc1cc(O)c2ccc(C)nc2n1
0.93 | CCOc1ccc2c(=O)cc(-c3ccccc3)n(CC)c2n1
> 10 | COc1cc(-c2ccccc2)nc2nc(C)ccc12
0.56 | Cc1ccc2c(NC3CCCCC3)cc(-c3ccccc3)nc2n1
> 10 | Oc1cc(-c2ccccc2)nc2nc(Oc3ccccc3)ccc12
4 | Cc1ccc2c(O)cc(-c3cccc(N)c3)nc2n1
> 10 | Cc1ccc2c(N)ccnc2n1
7.5 | Oc1cc(-c2ccccc2)nc2nc(N3CCCCC3)ccc12
3.1 | Cc1ccc2c(O)cc(-c3ccc([N+](=O)[O-])cc3)nc2n1
3.9 | Cc1ccc2c(O)cc(-c3ccc(F)cc3)nc2n1
> 10 | Oc1cc(-c2ccccc2)nc2nc(N3CCOCC3)ccc12
> 10 | Cc1ccc2c(N3CCNCC3)cc(-c3ccccc3)nc2n1
0.43 | Cc1ccc2c(O)cc(-c3ccccc3)nc2n1
> 10 | Cc1cc(O)c2ccc(=O)[nH]c2n1
2 | Cc1ccc2c(N)cc(-c3ccccc3)nc2n1
0.3 | Oc1cc(-c2ccccc2)nc2nc(Cl)ccc12
4.1 | CCCc1cc(O)c2ccc(N)nc2n1
> 10 | Oc1cc(-c2ccccc2)nc2nc(N3CCNCC3)ccc12
> 10 | CCOc1ccc2c(OCC)cc(-c3ccccc3)nc2n1
3.4 | Nc1ccc2c(O)cc(-c3ccccc3)nc2n1
2.6 | CCOc1ccc2c(O)cc(-c3ccccc3)nc2n1
2 | COc1ccc2c(O)cc(-c3ccccc3)nc2n1
8.8 | Cc1ccc2c(Oc3ccccc3)cc(-c3ccccc3)nc2n1
> 10 | Cc1cc(O)c2ccc(N)nc2n1
2.2 | Oc1cc(-c2ccccc2)nc2nc(NC3CCCCC3)ccc12
> 10 | Cc1ccc2c(Cl)cc(-c3ccccc3)nc2n1
> 10 | CCOC(=O)CCN1CCN(c2ccc3c(O)cc(-c4ccccc4)nc3n2)CC1
> 10 | O=c1ccc2c(O)cc(-c3ccccc3)nc2[nH]1

Further lines, the compound ahead of its results:

Structure (SMILES) | Ki [µM]
CSc1cc(-c2ccccc2)nc2nc(C)ccc12 | > 10
Oc1cc(-c2ccccc2)nc2nc(F)ccc12 | 1.4
CC(=O)Nc1ccc(-c2cc(O)c3ccc(C)nc3n2)cc1 | 2
Cc1ccc2ccc(-c3ccccc3)nc2n1 | > 10
Cc1ccc2c(O)cc(-c3ccccc3F)nc2n1 | 0.49
Cc1ccc2c(O)ccnc2n1 | > 10
Cc1ccc2c(O)cc(-c3cccc([N+](=O)[O-])c3)nc2n1 | 2.2
CCOc1cc(-c2ccccc2)nc2c1ccc(=O)n2CC | > 10
Cn1c(=O)ccc2c(O)cc(-c3ccccc3)nc21 | > 10
CN(C)c1ccc2c(O)cc(-c3ccccc3)nc2n1 | 0.98
Cc1ccc2c(O)cc(-c3ccc(N)cc3)nc2n1 | 0.91
CCOc1cc(-c2ccccc2)nc2nc(Br)ccc12 | 1
COc1cc(-c2ccccc2)nc2c1ccc(=O)n2C | > 10
Cc1ccc2c(N(C)C)cc(-c3ccccc3)nc2n1 | > 10
Cc1ccc2c(N=[N+]=[N-])cc(-c3ccccc3)nc2n1 | > 10
Oc1cc(-c2ccccc2)nc2ncccc12 | 1.3
Cc1ccc2c(S)cc(-c3ccccc3)nc2n1 | 2
Oc1cc(-c2ccccc2)nc2nc(Br)ccc12 | 0.36
CCn1c(-c2ccccc2)cc(=O)c2ccc(C)nc21 | > 10
Cc1ccc2c(NN)cc(-c3ccccc3)nc2n1 | > 10

target: Adenosine receptor A2a (Bos taurus); assay: Binding affinity against adenosine A2 receptor in bovine striatal membranes using [3H]-CGS-21,680 as radioligand

Ki [µM] | Structure (SMILES)
> 10 | CCOc1ccc2c(=O)cc(-c3ccccc3)n(CC)c2n1
> 10 | Cc1ccc2c(N)ccnc2n1
> 10 | Oc1cc(-c2ccccc2)nc2nc(N3CCCCC3)ccc12
> 10 | Oc1cc(-c2ccccc2)nc2nc(N3CCOCC3)ccc12
> 10 | Cc1cc(O)c2ccc(=O)[nH]c2n1
> 10 | Oc1cc(-c2ccccc2)nc2nc(N3CCNCC3)ccc12
> 10 | CCOc1ccc2c(OCC)cc(-c3ccccc3)nc2n1

Further lines, the compound ahead of its results:

Structure (SMILES) | Ki [µM]
CSc1cc(-c2ccccc2)nc2nc(C)ccc12 | > 10
Cc1ccc2c(O)ccnc2n1 | > 10
Cc1ccc2c(O)cc(-c3ccc(N)cc3)nc2n1 | 0.5

tested on: not listed separately; assay: Ratio of binding affinity against bovine adenosine A1 to that of A2 receptor

Ratio | Structure (SMILES)
208 | CCOc1ccc2c(=O)cc(-c3ccccc3)n(CC)c2n1
> 1390 | Oc1cc(-c2ccccc2)nc2nc(N3CCCCC3)ccc12
> 63 | Oc1cc(-c2ccccc2)nc2nc(N3CCOCC3)ccc12
87 | Cc1ccc2c(O)cc(-c3ccccc3)nc2n1
> 34 | CCOc1ccc2c(OCC)cc(-c3ccccc3)nc2n1
> 1920 | CCOc1ccc2c(O)cc(-c3ccccc3)nc2n1
> 10 | Cc1ccc2c(Cl)cc(-c3ccccc3)nc2n1

Further lines, the compound ahead of its results:

Structure (SMILES) | Ratio
CSc1cc(-c2ccccc2)nc2nc(C)ccc12 | > 26
Oc1cc(-c2ccccc2)nc2nc(F)ccc12 | 41
Cc1ccc2c(O)cc(-c3ccccc3F)nc2n1 | 43
Cc1ccc2c(O)ccnc2n1 | > 1.4
Cc1ccc2c(O)cc(-c3ccc(N)cc3)nc2n1 | 73

target: T1, Adenosine receptor A1; assay: Displacement of [3H]DPCPX from adenosine A1 receptor in human brain cortical membranes; format: cell membranes
How it was run: (§1)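 Cortical membranes (0.05–0.1 mg protein) incubated in triplicate at 25 °C for 120 min with about 0.5 nM [3H]-DPCPX (89 Ci/mmol). Buffer: 50 mM Tris/HCl pH 7.7, 1 mM EDTA, 2 mM MgCl2. Nonspecific binding with 10 μM (R)-PIA; GF/C filtration.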

Ki [µM] | Structure (SMILES)
1.45 | CCCc1cc(O)c2ccc(C)nc2n1
0.448 | Cc1ccc2c(NC3CCCCC3)cc(-c3ccccc3)nc2n1
0.67 | Oc1cc(-c2ccccc2)nc2nc(Cl)ccc12
> 10 | Cc1cc(O)c2ccc(N)nc2n1
> 10 | O=c1ccc2c(O)cc(-c3ccccc3)nc2[nH]1

Second part, the compound before the results:

Structure (SMILES) | Ki [µM]
CC(=O)Nc1ccc(-c2cc(O)c3ccc(C)nc3n2)cc1 | 1.46
CN(C)c1ccc2c(O)cc(-c3ccccc3)nc2n1 | 1.37
Oc1cc(-c2ccccc2)nc2nc(Br)ccc12 | 0.336

target: T2, Adenosine receptor A1 (Bos taurus, UniProt P28190); assay: Displacement of [3H]DPCPX from adenosine A1 receptor in bovine brain cortical membranes; format: cell membranes; how it was run: as §1
T2 sequence (P28190 whole entry): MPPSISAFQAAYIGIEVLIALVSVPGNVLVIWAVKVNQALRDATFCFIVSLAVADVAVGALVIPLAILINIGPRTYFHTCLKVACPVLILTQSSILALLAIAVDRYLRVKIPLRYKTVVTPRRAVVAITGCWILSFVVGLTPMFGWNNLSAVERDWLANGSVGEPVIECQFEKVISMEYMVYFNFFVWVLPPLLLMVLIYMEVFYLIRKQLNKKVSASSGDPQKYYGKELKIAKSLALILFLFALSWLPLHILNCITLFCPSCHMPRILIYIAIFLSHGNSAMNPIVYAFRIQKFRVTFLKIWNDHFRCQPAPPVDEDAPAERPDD

Ki [µM] | Structure (SMILES)
0.0615 | CCCc1cc(O)c2ccc(C)nc2n1
0.039 | Cc1ccc2c(NC3CCCCC3)cc(-c3ccccc3)nc2n1
0.00162 | Oc1cc(-c2ccccc2)nc2nc(Cl)ccc12
> 10 | Cc1cc(O)c2ccc(N)nc2n1

Continued, compound first:

Structure (SMILES) | Ki [µM]
CC(=O)Nc1ccc(-c2cc(O)c3ccc(C)nc3n2)cc1 | 0.00167
CN(C)c1ccc2c(O)cc(-c3ccccc3)nc2n1 | 0.00602
Oc1cc(-c2ccccc2)nc2nc(Br)ccc12 | 0.0016

target: Adenosine receptor A2a (Homo sapiens, UniProt P29274); assay: Binding affinity against adenosine A2 receptor in human striatal membranes using [3H]CGS-21680 as radioligand; format: cell membranes, Striatum, Membrane
Sequence (P29274 whole entry): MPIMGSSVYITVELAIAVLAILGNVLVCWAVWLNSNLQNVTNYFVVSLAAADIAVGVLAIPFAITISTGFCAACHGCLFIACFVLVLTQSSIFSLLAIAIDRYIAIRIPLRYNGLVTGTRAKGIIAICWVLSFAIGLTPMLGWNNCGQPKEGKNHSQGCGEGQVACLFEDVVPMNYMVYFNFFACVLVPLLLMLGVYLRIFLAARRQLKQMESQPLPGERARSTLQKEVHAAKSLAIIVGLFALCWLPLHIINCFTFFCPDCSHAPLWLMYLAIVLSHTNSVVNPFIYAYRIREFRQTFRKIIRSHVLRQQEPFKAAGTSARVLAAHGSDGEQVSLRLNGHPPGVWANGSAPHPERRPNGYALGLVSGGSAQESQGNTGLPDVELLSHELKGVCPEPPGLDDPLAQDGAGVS

Ki [µM] | Structure (SMILES)
1.4 | CCOc1ccc2c(=O)cc(-c3ccccc3)n(CC)c2n1
> 10 | Cc1ccc2c(N)ccnc2n1
> 10 | Oc1cc(-c2ccccc2)nc2nc(N3CCCCC3)ccc12
> 10 | Oc1cc(-c2ccccc2)nc2nc(N3CCOCC3)ccc12
0.55 | Cc1ccc2c(O)cc(-c3ccccc3)nc2n1
> 10 | Cc1cc(O)c2ccc(=O)[nH]c2n1
> 10 | Oc1cc(-c2ccccc2)nc2nc(N3CCNCC3)ccc12
> 10 | CCOc1ccc2c(OCC)cc(-c3ccccc3)nc2n1
1.5 | CCOc1ccc2c(O)cc(-c3ccccc3)nc2n1
7.5 | Cc1cc(O)c2ccc(N)nc2n1

The next lines start with the compound.

Structure (SMILES) | Ki [µM]
CSc1cc(-c2ccccc2)nc2nc(C)ccc12 | 0.21
Oc1cc(-c2ccccc2)nc2nc(F)ccc12 | 2.7
Cc1ccc2c(O)cc(-c3ccccc3F)nc2n1 | 0.04
Cc1ccc2c(O)ccnc2n1 | 1.8
Cc1ccc2c(O)cc(-c3ccc(N)cc3)nc2n1 | 0.11

target: T2, Adenosine receptor A1; assay: Binding affinity against adenosine A1 receptor in bovine cortical membranes using [3H]CHA as radioligand; format: cell membranes
How it was run: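 Bovine cortical membranes; [3H]-CHA at 39 Ci/mmol. Compounds dissolved in DMSO, with solvent blanks run. At least six concentrations spanning 3 orders of magnitude.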

Ki [µM] | Structure (SMILES)
0.048 | CCCc1cc(O)c2ccc(C)nc2n1
0.048 | CCOc1ccc2c(=O)cc(-c3ccccc3)n(CC)c2n1
> 10 | Cc1ccc2c(N)ccnc2n1
0.0072 | Oc1cc(-c2ccccc2)nc2nc(N3CCCCC3)ccc12
0.16 | Oc1cc(-c2ccccc2)nc2nc(N3CCOCC3)ccc12
> 10 | Cc1cc(O)c2ccc(=O)[nH]c2n1
0.00025 | CCCn1c(=O)c2[nH]c(C3CCCC3)nc2n(CCC)c1=O [1,3-DIPROPYL-8-CYCLOPENTYLXANTHINE [DPCPX]]
0.21 | CCCc1cc(O)c2ccc(N)nc2n1
> 10 | Oc1cc(-c2ccccc2)nc2nc(N3CCNCC3)ccc12
0.29 | CCOc1ccc2c(OCC)cc(-c3ccccc3)nc2n1
> 10 | Cc1cc(O)c2ccc(N)nc2n1
0.07 | Oc1cc(-c2ccccc2)nc2nc(NC3CCCCC3)ccc12
> 10 | CCOC(=O)CCN1CCN(c2ccc3c(O)cc(-c4ccccc4)nc3n2)CC1

Further lines, the compound ahead of its results:

Structure (SMILES) | Ki [µM]
CSc1cc(-c2ccccc2)nc2nc(C)ccc12 | 0.38
CC(=O)Nc1ccc(-c2cc(O)c3ccc(C)nc3n2)cc1 | 0.001
Cc1ccc2c(O)ccnc2n1 | 7
Cc1ccc2c(O)cc(-c3cccc([N+](=O)[O-])c3)nc2n1 | 0.015
CCOc1cc(-c2ccccc2)nc2c1ccc(=O)n2CC | 4.7
CN(C)c1ccc2c(O)cc(-c3ccccc3)nc2n1 | 0.00056
Cc1ccc2c(O)cc(-c3ccc(N)cc3)nc2n1 | 0.0068
CCOc1cc(-c2ccccc2)nc2nc(Br)ccc12 | 0.05
Nc1nc2c(cnn2CCc2ccccc2)c2nc(-c3ccco3)nn12 [SCH-58261] | 0.357
